Data from ChEMBL document CHEMBL5653631, “A Potent and Selective ULK1 Inhibitor Suppresses Autophagy and Sensitizes Cancer Cells to Nutrient Stress” (iScience, 2018).
Values belong to the compound of their own block, whether it stands above or below them.

Columns and labels:
[1] = target: Fibroblast growth factor receptor 3 (Homo sapiens) (UniProt P22607); assay: Inhibition of human recombinant FGFR3 at 500 nM in presence of ATP by radiometric assay relative to control
[2] = target: MAP kinase-activated protein kinase 3 (Homo sapiens) (UniProt Q16644); assay: Inhibition of human recombinant MAPKAPK3 at 500 nM in presence of ATP by radiometric assay relative to control
[3] = target: Ribosomal protein S6 kinase alpha-3 (Homo sapiens) (UniProt P51812); assay: Inhibition of human recombinant RSK2 at 500 nM related to control ULK1
[4] = target: T1, Aurora kinase A (Homo sapiens) (UniProt O14965); assay: Inhibition of human recombinant AurA at 15 nM in presence of ATP by radiometric assay relative to control
T1 sequence (whole entry): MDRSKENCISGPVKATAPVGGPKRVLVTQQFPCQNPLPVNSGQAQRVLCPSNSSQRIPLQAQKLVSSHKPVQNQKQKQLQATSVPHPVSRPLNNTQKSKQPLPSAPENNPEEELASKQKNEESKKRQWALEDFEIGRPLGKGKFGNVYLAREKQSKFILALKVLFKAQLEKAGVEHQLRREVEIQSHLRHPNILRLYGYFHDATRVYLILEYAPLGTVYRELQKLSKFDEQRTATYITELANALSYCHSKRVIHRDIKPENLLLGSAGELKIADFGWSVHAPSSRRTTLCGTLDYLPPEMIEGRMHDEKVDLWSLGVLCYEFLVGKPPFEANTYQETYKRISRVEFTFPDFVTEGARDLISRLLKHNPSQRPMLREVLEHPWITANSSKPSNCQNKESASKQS
Method in brief: (§1)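 Panel of 327 recombinant human kinases, each assayed in vitro by radiometric activity assay in duplicate at a single inhibitor concentration per compound, chosen with reference to its ULK1 inhibition. Activity remaining was expressed as percent of vehicle control, and percent inhibition was calculated as 100 minus percent activity remaining.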

[5] = target: Serine/threonine-protein kinase MRCK alpha (Homo sapiens) (UniProt Q5VT25); assay: Inhibition of human recombinant MRCKa at 15 nM in presence of ATP by radiometric assay relative to control
[6] = target: T2, Ephrin type-B receptor 3 (Homo sapiens) (UniProt P54753); assay: Inhibition of human recombinant EphB3 at 40 nM related to control ULK1
T2 sequence (whole entry): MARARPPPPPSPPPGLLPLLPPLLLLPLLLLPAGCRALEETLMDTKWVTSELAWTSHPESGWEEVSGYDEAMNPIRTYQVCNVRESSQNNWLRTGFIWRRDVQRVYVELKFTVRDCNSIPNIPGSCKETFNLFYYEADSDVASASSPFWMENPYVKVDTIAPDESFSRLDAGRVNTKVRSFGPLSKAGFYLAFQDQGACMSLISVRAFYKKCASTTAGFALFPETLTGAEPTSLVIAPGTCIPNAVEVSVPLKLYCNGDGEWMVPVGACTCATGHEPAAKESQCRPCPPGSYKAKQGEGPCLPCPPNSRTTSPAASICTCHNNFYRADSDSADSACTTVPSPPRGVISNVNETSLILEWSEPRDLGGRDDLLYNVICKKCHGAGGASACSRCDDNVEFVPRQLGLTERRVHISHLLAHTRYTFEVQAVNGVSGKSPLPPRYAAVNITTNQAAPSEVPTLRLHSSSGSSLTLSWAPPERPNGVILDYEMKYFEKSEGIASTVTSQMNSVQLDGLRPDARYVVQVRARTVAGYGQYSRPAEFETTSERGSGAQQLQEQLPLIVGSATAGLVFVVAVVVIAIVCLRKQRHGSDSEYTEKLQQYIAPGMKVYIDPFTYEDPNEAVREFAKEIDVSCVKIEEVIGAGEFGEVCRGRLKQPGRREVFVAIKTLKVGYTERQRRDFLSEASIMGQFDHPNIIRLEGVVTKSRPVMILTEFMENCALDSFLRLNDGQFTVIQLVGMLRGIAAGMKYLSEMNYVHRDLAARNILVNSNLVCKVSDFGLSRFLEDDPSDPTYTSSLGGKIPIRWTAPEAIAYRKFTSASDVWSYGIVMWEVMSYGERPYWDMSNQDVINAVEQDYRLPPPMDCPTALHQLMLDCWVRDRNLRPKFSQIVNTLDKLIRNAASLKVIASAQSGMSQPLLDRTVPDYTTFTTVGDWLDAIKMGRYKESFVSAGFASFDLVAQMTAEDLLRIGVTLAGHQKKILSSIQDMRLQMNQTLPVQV

[7] = target: T1, Aurora kinase A (Homo sapiens); assay: Inhibition of human recombinant AurA at 40 nM in presence of ATP by radiometric assay relative to control; method in brief: as §1

Sequence of Fibroblast growth factor receptor 3 (Homo sapiens) (P22607 23-806 limits assumed): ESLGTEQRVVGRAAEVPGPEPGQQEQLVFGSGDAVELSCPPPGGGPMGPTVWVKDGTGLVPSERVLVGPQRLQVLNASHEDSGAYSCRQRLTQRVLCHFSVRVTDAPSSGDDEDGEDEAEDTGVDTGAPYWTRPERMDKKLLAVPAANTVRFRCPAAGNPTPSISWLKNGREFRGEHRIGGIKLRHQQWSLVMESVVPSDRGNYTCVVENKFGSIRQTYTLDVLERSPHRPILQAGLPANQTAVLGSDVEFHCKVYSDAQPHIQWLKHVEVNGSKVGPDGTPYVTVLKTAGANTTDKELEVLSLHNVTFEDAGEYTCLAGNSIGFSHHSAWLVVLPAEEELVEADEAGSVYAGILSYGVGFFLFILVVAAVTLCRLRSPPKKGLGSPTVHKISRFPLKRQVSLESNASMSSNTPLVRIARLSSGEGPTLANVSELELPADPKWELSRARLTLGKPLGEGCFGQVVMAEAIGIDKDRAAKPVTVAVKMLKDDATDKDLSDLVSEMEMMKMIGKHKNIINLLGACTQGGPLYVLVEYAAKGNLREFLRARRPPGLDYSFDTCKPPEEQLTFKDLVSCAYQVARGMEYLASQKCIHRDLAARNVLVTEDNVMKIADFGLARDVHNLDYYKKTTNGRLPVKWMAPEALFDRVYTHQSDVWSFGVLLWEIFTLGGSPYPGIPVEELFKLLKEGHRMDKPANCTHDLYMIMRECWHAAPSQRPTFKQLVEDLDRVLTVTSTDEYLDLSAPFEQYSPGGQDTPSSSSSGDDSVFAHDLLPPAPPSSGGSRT
Sequence of Ribosomal protein S6 kinase alpha-3 (Homo sapiens) (P51812 whole entry): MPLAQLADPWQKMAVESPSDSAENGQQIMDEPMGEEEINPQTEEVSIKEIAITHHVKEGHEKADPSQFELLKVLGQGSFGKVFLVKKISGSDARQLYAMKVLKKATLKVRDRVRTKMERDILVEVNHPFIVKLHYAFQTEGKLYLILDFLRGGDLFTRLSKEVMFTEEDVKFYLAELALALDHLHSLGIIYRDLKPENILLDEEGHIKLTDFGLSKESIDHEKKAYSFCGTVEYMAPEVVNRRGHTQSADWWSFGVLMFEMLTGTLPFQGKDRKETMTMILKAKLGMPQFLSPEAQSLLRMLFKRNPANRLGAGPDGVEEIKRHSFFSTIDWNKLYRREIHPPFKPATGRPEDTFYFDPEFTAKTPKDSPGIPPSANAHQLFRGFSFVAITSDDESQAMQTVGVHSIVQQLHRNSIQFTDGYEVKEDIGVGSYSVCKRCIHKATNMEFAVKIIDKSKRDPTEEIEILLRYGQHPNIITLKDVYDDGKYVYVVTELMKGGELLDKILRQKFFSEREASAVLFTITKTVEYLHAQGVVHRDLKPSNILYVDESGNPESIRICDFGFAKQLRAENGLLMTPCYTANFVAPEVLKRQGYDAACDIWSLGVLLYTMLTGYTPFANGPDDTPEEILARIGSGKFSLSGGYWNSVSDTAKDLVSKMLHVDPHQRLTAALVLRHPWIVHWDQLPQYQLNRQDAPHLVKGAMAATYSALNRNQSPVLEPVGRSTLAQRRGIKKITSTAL
Sequence of MAP kinase-activated protein kinase 3 (Homo sapiens) (Q16644 whole entry, looked up): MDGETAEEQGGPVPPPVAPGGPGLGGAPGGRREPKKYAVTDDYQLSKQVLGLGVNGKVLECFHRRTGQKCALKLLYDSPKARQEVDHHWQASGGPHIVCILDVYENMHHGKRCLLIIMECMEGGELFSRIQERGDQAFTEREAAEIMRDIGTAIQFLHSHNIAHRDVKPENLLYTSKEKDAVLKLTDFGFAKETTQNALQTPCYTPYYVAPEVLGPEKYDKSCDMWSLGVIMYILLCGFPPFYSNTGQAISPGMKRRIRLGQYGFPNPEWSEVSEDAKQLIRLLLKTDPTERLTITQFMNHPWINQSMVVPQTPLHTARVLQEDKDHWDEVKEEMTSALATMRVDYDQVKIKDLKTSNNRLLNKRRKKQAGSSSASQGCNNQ
Sequence of Serine/threonine-protein kinase MRCK alpha (Homo sapiens) (Q5VT25 whole entry): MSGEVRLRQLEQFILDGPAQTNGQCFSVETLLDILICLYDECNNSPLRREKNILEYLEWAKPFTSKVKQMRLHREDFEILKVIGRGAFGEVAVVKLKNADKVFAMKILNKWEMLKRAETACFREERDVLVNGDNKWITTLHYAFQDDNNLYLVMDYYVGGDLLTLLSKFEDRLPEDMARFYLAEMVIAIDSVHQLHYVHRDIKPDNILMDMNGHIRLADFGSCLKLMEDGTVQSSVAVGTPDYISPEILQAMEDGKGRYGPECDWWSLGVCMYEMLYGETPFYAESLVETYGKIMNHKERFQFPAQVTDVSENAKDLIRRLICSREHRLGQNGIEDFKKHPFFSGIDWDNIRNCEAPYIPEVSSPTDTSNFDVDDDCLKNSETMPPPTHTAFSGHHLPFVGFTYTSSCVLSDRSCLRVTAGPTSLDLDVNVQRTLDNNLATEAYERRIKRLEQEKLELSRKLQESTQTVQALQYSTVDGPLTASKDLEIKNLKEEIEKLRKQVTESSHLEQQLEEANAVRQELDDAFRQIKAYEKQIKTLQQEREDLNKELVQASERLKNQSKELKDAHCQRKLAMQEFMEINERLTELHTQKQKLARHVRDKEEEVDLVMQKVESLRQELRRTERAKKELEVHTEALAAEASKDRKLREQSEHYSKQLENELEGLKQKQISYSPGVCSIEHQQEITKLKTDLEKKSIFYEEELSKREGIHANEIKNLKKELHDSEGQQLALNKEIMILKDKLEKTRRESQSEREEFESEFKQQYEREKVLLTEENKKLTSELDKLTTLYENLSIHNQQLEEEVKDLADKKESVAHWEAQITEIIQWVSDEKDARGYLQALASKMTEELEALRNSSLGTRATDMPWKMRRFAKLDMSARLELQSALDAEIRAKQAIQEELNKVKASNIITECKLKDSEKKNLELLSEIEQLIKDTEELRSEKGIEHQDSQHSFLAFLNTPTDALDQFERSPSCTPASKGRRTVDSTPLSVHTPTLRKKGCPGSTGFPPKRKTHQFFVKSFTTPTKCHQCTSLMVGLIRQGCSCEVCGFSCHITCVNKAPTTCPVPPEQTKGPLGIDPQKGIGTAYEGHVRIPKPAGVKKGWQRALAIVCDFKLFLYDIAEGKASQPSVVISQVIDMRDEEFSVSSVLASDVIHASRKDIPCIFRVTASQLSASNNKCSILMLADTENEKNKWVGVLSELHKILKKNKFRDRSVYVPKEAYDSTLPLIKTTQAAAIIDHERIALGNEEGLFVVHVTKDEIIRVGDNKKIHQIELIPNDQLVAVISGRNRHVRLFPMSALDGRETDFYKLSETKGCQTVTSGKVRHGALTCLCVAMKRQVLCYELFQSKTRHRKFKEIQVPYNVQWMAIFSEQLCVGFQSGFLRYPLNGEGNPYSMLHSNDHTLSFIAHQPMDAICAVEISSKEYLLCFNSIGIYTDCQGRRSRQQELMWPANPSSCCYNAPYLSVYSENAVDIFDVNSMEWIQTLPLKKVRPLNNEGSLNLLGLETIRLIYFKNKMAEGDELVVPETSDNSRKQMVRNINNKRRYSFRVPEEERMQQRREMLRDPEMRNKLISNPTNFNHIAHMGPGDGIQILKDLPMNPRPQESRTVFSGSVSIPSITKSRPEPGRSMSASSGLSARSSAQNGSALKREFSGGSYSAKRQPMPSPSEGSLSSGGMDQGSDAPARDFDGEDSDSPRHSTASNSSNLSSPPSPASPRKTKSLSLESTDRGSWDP

- inhibition [1]: 42%
- inhibition [2]: 0%
- fold change (FC) [3]: 0.5
Compound: CNC(=O)c1ccccc1Oc1nc(Nc2cc(OC)c(OC)c(OC)c2)ncc1Br

- inhibition [4]: 13%
- inhibition [5]: 11%
Compound: CC(C)[C@H](NC(=O)c1cc(-c2cnn3cc(-c4ccc(OCCN5CCCCC5)cc4)cnc23)cs1)C(F)(F)F

- fold change (FC) [6]: 0
- inhibition [7]: 22%
Compound: O=C(N[C@@H](C1CC1)C(F)(F)F)c1cc(-c2cnn3cc(-c4ccc(F)cc4)cnc23)cs1
